Measured values taken from ChEMBL document CHEMBL2010643 (Bioorg Med Chem Lett, 2012).
Activity calls are given as the source filed them. The rule behind the calls is not given here.

Assays:
[1] = target: Glycogen synthase kinase-3 beta (Homo sapiens) (UniProt P49841); test: Inhibition of GSK3b assessed as residual activity at 1 uM relative to control
Outline: (§1)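 Standard radioactivity-based enzymatic assays were run across a 124-kinase panel (Dundee profiling), with compound at 1 µM. Kinase activity was expressed relative to control.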

[2] = target: Dual specificity mitogen-activated protein kinase kinase 2 (Homo sapiens) (UniProt P36507); test: Inhibition of MKK2 assessed as residual activity at 1 uM relative to control
Mus musculus [3] = test: Inhibition of LRRK2 phosphorylation at Ser935 in C57BL/6 mouse spleen at 10 mg/kg, po administered for 8 hrs followed by 2 hrs dosing; assay type: functional, organism-based; design: dose 10 mg/kg
Outline: (§2)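 Mice were dosed by oral gavage at 10 or 50 mg/kg. Brain, spleen and kidney were collected. Endogenous LRRK2 was resolved by SDS–PAGE and blotted with phospho-specific antibodies to Ser910 and Ser935 and with an antibody to total LRRK2.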

[4] = target: Receptor tyrosine-protein kinase erbB-4 (Homo sapiens) (UniProt Q15303); test: Inhibition of HER4 assessed as residual activity at 1 uM relative to control; outline: as §1
[5] = target: Proto-oncogene tyrosine-protein kinase Src (Homo sapiens) (UniProt P12931); test: Inhibition of Src assessed as residual activity at 1 uM relative to control
[6] = target: Insulin receptor-related protein (Homo sapiens) (UniProt P14616); test: Inhibition of IRR assessed as residual activity at 10 uM relative to control
[7] = target: Receptor-interacting serine/threonine-protein kinase 2 (Homo sapiens) (UniProt O43353); test: Inhibition of RIPK2 assessed as residual activity at 10 uM relative to control
[8] = Inhibition of CK2 assessed as residual activity at 1 uM relative to control
[9] = target: Serine/threonine-protein kinase PAK 4 (Homo sapiens) (UniProt O96013); test: Inhibition of PAK4 assessed as residual activity at 1 uM relative to control
[10] = target: Calcium/calmodulin-dependent protein kinase kinase 2 (Homo sapiens) (UniProt Q96RR4); test: Inhibition of CAMKKb assessed as residual activity at 10 uM relative to control
Mus musculus [11] = test: Inhibition of LRRK2 phosphorylation at Ser935 in C57BL/6 mouse spleen at 50 mg/kg, po administered for 8 hrs followed by 2 hrs dosing; assay type: functional, organism-based; design: dose 50 mg/kg; outline: as §2
[12] = target: Protein kinase C alpha type (Homo sapiens) (UniProt P17252); test: Inhibition of PKCalpha assessed as residual activity at 1 uM relative to control
[13] = target: Leucine-rich repeat serine/threonine-protein kinase 2 (Homo sapiens, UniProt Q5S007); test: Inhibition of wild-type LRRK2 phosphorylation at Ser935 expressed in HEK293 cells at 0.1 to 0.3 uM after 90 mins by immunoblot analysis; assay type: cell-based
Outline: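 HEK293 cells stably expressing wild-type GFP-LRRK2 exposed to DMSO or increasing inhibitor concentrations for 90 min. Lysates immunoblotted for LRRK2 phosphorylated at Ser910 and Ser935 and for total LRRK2.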

[14] = target: Mitogen-activated protein kinase 15 (Homo sapiens) (UniProt Q8TD08); test: Inhibition of ERK8 assessed as residual activity at 1 uM relative to control; outline: as §1
[15] = target: Proto-oncogene tyrosine-protein kinase Src (Homo sapiens) (UniProt P12931); test: Inhibition of Src assessed as residual activity at 10 uM relative to control
[16] = target: Serine/threonine-protein kinase TBK1 (Homo sapiens) (UniProt Q9UHD2); test: Inhibition of TBK1 assessed as residual activity at 1 uM relative to control
[17] = target: Glycogen synthase kinase-3 beta (Homo sapiens) (UniProt P49841); test: Inhibition of GSK3b assessed as residual activity at 10 uM relative to control
Plasma [18] = test: AUClast in Swiss albino mouse plasma at 10 mg/kg, po; assay type: ADME, organism-based; design: time 0 - last, dose 10 mg/kg, route oral; settings: in vivo
Outline: (§3)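 Male Swiss Albino mice were given a single dose, either intravenous at 1 mg/kg or oral at 10 mg/kg. AUClast was measured in plasma and in brain. Half-life, plasma clearance, volume of distribution and oral bioavailability were derived from the plasma data.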

Plasma [19] = test: AUClast in Swiss albino mouse plasma at 1 mg/kg, iv; assay type: ADME, organism-based; design: time 0 - last, dose 1 mg/kg, route intravenous; settings: in vivo; outline: as §3
[20] = target: Serine/threonine-protein kinase pim-3 (Homo sapiens) (UniProt Q86V86); test: Inhibition of PIM3 assessed as residual activity at 10 uM relative to control
Mus musculus [21] = test: Inhibition of LRRK2 phosphorylation at Ser910 in C57BL/6 mouse spleen at 50 mg/kg, po administered for 8 hrs followed by 2 hrs dosing; assay type: functional, organism-based; design: dose 50 mg/kg; outline: as §2
[22] = target: Eukaryotic elongation factor 2 kinase (Homo sapiens) (UniProt O00418); test: Inhibition of EF2K assessed as residual activity at 10 uM relative to control
[23] = target: Serine/threonine-protein kinase PAK 4 (Homo sapiens) (UniProt O96013); test: Inhibition of PAK4 assessed as residual activity at 10 uM relative to control
[24] = target: Serine/threonine-protein kinase Sgk1 (Homo sapiens) (UniProt O00141); test: Inhibition of SGK1 assessed as residual activity at 1 uM relative to control
[25] = target: MAP kinase-interacting serine/threonine-protein kinase 2 (Homo sapiens) (UniProt Q9HBH9); test: Inhibition of MNK2 assessed as residual activity at 10 uM relative to control
[26] = target: Tau-tubulin kinase 1 (Homo sapiens) (UniProt Q5TCY1); test: Inhibition of TTBK1 assessed as residual activity at 1 uM relative to control
Outline: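 Radioactivity-based enzymatic kinase assays run across a 124-kinase profiling panel (Dundee), reporting the remaining kinase activity relative to a control.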

[27] = Volume of distribution at steady state in Swiss albino mouse at 1 mg/kg, iv; assay type: ADME, organism-based; design: dose 1 mg/kg, route intravenous; settings: in vivo, read-out: Vdss
Outline: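 Male Swiss Albino mice given a single intravenous dose of 1 mg/kg (oral arm 10 mg/kg). Plasma and brain exposure measured, and steady-state volume of distribution derived from the plasma profile.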

[28] = target: Eukaryotic translation initiation factor 2-alpha kinase 3 (Homo sapiens) (UniProt Q9NZJ5); test: Inhibition of EIF2AK3 assessed as residual activity at 10 uM relative to control
[29] = target: Tyrosine-protein kinase CSK (Homo sapiens) (UniProt P41240); test: Inhibition of CSK assessed as residual activity at 1 uM relative to control; outline: as §1
[30] = target: Ephrin type-A receptor 2 (Homo sapiens) (UniProt P29317); test: Inhibition of EPH-A2 assessed as residual activity at 1 uM relative to control; outline: as §1
[31] = target: Serine/threonine-protein kinase pim-3 (Homo sapiens) (UniProt Q86V86); test: Inhibition of PIM3 assessed as residual activity at 1 uM relative to control
[32] = target: Mitogen-activated protein kinase kinase kinase 1 (Homo sapiens) (UniProt Q13233); test: Inhibition of MEKK1 assessed as residual activity at 10 uM relative to control
[33] = target: Serine/threonine-protein kinase STK11 (Homo sapiens) (UniProt Q15831); test: Inhibition of LKB1 assessed as residual activity at 10 uM relative to control
[34] = target: Serine/threonine-protein kinase N2 (Homo sapiens) (UniProt Q16513); test: Inhibition of PRK2 assessed as residual activity at 10 uM relative to control

Chain of Glycogen synthase kinase-3 beta (Homo sapiens) (P49841 whole entry, looked up): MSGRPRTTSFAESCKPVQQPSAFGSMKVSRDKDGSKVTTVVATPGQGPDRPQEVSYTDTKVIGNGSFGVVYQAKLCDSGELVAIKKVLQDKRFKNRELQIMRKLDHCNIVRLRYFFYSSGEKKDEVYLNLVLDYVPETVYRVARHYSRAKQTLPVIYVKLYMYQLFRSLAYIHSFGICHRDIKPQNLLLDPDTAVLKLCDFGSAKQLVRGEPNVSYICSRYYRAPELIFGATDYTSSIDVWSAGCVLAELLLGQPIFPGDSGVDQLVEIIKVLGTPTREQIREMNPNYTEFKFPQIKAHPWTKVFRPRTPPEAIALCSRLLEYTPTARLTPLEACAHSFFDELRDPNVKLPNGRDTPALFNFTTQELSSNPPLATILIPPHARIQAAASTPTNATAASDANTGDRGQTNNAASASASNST
Chain of Proto-oncogene tyrosine-protein kinase Src (Homo sapiens) (P12931 2-536 limits assumed): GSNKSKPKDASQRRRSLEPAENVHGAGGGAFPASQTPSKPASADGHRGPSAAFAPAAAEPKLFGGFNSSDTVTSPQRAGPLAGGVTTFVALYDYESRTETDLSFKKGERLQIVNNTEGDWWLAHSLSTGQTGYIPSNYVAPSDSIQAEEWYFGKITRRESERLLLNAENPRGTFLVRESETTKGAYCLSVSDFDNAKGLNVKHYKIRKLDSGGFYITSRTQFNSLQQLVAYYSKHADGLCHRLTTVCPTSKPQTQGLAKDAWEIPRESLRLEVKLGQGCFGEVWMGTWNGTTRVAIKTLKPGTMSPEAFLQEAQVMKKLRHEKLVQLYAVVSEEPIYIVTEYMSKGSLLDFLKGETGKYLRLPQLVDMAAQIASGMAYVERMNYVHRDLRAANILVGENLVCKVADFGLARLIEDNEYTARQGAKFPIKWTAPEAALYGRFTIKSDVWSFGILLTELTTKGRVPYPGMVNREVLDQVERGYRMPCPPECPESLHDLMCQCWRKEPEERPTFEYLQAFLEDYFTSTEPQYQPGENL
Chain of Serine/threonine-protein kinase PAK 4 (Homo sapiens) (O96013 whole entry, looked up): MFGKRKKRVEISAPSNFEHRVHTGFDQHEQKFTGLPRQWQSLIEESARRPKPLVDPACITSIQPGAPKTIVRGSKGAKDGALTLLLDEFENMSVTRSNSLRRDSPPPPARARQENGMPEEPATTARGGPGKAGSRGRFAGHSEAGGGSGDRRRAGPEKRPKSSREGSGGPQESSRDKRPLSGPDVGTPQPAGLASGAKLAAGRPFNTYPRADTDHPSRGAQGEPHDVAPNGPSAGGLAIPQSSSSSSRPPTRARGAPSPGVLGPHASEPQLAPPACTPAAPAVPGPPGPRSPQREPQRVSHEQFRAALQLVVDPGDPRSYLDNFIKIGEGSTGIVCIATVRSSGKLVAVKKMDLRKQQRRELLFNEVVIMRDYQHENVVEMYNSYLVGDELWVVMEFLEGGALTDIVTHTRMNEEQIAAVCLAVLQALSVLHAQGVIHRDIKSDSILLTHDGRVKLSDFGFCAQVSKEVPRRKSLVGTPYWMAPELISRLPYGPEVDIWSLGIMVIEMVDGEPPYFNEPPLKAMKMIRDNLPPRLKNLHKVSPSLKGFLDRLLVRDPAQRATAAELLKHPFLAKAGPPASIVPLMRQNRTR
Chain of Mitogen-activated protein kinase kinase kinase 1 (Homo sapiens) (Q13233 whole entry): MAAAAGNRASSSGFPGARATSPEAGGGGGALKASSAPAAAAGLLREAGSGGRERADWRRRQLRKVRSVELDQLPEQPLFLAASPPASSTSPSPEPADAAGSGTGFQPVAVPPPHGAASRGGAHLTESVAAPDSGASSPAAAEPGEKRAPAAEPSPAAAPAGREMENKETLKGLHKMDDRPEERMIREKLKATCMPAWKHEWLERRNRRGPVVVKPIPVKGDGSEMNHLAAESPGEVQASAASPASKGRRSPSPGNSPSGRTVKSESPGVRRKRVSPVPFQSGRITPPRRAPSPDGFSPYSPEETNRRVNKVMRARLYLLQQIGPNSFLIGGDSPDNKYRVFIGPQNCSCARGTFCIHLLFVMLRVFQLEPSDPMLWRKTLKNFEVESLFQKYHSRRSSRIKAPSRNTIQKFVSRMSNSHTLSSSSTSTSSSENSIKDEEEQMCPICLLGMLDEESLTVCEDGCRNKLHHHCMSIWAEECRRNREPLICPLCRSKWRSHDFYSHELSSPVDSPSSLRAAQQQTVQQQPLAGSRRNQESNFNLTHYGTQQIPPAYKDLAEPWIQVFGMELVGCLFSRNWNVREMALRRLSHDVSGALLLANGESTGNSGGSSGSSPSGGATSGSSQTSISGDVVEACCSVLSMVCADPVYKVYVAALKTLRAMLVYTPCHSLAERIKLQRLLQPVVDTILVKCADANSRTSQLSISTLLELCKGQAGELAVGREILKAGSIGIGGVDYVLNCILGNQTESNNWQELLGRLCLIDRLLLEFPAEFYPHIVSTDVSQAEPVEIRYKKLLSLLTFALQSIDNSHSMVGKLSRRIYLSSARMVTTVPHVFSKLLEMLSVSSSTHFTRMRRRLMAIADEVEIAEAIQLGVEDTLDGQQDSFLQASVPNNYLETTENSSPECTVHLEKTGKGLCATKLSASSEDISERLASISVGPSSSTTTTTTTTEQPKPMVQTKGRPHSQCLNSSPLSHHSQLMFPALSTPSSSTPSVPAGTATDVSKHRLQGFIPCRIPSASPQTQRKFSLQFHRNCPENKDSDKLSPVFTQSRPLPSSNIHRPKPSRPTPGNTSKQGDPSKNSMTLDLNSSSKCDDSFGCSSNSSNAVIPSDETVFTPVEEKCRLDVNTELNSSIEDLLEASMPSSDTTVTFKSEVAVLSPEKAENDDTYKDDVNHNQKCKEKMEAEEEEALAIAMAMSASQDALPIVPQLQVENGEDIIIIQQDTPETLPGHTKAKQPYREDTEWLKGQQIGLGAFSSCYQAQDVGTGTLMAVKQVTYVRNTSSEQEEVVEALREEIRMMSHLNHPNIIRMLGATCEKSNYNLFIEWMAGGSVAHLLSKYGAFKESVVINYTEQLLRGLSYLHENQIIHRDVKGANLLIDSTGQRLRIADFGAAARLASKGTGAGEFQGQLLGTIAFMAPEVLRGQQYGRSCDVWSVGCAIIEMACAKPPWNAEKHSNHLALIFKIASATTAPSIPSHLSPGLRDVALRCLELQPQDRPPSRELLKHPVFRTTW
Chain of Insulin receptor-related protein (Homo sapiens) (P14616 27-742 limits assumed): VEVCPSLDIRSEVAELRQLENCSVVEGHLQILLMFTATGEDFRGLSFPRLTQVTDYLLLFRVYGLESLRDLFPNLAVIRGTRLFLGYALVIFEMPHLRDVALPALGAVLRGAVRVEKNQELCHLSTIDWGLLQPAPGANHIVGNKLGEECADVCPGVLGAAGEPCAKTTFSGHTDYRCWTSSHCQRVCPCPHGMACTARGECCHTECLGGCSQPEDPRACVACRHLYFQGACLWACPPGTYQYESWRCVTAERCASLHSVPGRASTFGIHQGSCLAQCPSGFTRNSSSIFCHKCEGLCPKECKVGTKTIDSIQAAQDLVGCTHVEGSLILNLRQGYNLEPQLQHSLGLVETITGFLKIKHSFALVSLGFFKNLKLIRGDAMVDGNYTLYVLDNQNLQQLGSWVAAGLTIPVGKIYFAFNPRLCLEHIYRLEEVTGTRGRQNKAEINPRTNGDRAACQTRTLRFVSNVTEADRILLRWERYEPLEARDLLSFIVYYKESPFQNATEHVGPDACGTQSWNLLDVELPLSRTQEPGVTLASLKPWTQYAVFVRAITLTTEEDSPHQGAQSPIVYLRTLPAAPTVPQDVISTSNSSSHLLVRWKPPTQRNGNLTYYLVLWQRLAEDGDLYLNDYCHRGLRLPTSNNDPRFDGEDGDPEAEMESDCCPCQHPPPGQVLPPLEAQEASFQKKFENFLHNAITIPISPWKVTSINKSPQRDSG
Chain of Insulin receptor-related protein (Homo sapiens) (P14616 747-1297 limits assumed): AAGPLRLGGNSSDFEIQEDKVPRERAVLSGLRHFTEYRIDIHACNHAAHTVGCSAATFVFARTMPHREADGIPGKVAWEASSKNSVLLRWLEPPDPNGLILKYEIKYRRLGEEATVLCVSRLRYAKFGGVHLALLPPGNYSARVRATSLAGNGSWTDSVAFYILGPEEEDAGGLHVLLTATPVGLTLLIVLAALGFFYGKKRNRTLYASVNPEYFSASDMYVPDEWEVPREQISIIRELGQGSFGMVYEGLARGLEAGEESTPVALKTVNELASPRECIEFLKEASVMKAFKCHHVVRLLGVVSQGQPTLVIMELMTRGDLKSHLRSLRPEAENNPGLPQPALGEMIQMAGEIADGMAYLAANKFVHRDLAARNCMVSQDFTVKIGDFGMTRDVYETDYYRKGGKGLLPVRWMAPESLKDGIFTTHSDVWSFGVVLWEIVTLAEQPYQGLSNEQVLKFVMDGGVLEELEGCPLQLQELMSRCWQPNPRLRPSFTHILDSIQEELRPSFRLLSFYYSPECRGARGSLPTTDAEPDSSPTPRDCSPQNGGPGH
Chain of Dual specificity mitogen-activated protein kinase kinase 2 (Homo sapiens) (P36507 whole entry): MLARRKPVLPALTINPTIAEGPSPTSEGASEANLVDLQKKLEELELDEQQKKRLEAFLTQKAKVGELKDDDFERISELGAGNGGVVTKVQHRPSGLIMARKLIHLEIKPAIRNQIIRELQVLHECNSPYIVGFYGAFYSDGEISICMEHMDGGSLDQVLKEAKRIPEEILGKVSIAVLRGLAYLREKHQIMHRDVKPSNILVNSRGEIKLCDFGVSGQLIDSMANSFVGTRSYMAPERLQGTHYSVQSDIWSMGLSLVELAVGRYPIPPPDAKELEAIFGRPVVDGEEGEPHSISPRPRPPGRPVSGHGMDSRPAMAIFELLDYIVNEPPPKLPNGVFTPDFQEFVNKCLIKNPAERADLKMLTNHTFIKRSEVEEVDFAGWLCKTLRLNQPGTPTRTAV

COc1cc(N2CCC(N3CCN(C)CC3)CC2)ccc1Nc1ncc(Cl)c(Nc2ccccc2S(=O)(=O)C(C)C)n1 [TAE-684]
Activity [1]: 104% | Activity [2]: 69% | inhibition (Mus musculus [3]): Active | Activity [4]: 36% | Activity [5]: 44% | Activity [6]: 66% | Activity [7]: 59% | Activity [8]: 75% | Activity [9]: 75% | Activity [10]: 5% | inhibition (Mus musculus [11]): Active | Activity [12]: 109% | inhibition [13]: Active | Activity [14]: 47% | Activity [15]: 20% | Activity [16]: 93% | Activity [17]: 92% | AUClast (Plasma [18]): 6374 ng·h/mL | AUClast (Plasma [19]): 772 ng·h/mL | Activity [20]: 104% | inhibition (Mus musculus [21]): Active | Activity [22]: 94% | Activity [23]: 44% | Activity [24]: 88% | Activity [25]: 60% | Activity [26]: 88% | Vd [27]: 14.5 L/kg | Activity [28]: 95% | Activity [29]: 77% | Activity [30]: 70% | Activity [31]: 106% | Activity [32]: 104% | Activity [33]: 77% | Activity [34]: 18%
